Source: ChEMBL document CHEMBL4138314, “Synthesis and Evaluation of N-Phenyl-3-sulfamoyl-benzamide Derivatives as Capsid Assembly Modulators Inhibiting Hepatitis B Virus (HBV)” (J Med Chem, 2018)
In brackets after ≈: the same amount, converted by molar mass. Activity calls are given as the source filed them. No cut-off for these calls is given here.

How the values were obtained:
[1] = Drug metabolism in mouse liver microsomes at 1 uM after 15 mins by LC-MS/MS analysis; type: ADME, microsome; conditions: read-out: Drug metabolism
Procedure, shortened: (§1)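 Compound incubated 15 min with human or mouse liver microsomes; stability expressed as percent turnover (metabolised) at 15 min.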

Hepatitis B virus [2] = assay: Antiviral activity against Hepatitis B virus infected in human HepG2.117 cells assessed as inhibition of viral DNA level after 3 days by real time PCR; type: functional, organism-based; conditions: HepG2.117, 72 h
HBV genotype D = assay: Antiviral activity against HBV genotype D infected in human HepG2.2.15 cells assessed as inhibition of viral DNA level treated twice for 3 days measured after 6 days by real time PCR; type: functional, organism-based; conditions: Hepatitis B virus
[3] = Kinetic solubility of the compound at pH 7.4 after 4 hrs by UPLC-UV analysis; type: physicochemical; conditions: buffer, read-out: Kinetic_solubility
[4] = Drug metabolism in human liver microsomes at 1 uM after 15 mins by LC-MS/MS analysis; type: ADME, microsome; conditions: read-out: Drug metabolism; procedure, shortened: as §1
[5] = Cytotoxicity against human HepG2 cells after 4 to 6 days by resazurin assay; type: cell-based; conditions: HepG2 cells
[6] = Cytotoxicity against human HepG2 cells after 4 days by resazurin assay; type: cell-based
Hepatitis B virus [7] = assay: Induction of HBV capsid core protein CP149 aggregation assessed as ratio between area under the curve for observed amount of core dimer and area under the curve for aggregated core protein at 20 uM after 24 hrs by size exclusion chromatographic analysis
Procedure, shortened: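 Recombinant HBV core assembly domain (aa 1–149, Cp149) was incubated with compound at 20 µM for 24 h, with a no-compound control run in parallel. Size exclusion chromatography gave the ratio of Cp149 dimer AUC to aggregated Cp149 AUC.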

[8] = target: Core antigen (Hepatitis B virus) (UniProt Q03732); assay: Induction of HBV Maleimidyl BoDIPY-FL-labeled capsid Cp*150 mutant aggregation incubated for 30 mins measured every 10 secs for 30 mins by fluorescence quenching assay
Chain of Core antigen (Hepatitis B virus) (Q03732 as listed by the source): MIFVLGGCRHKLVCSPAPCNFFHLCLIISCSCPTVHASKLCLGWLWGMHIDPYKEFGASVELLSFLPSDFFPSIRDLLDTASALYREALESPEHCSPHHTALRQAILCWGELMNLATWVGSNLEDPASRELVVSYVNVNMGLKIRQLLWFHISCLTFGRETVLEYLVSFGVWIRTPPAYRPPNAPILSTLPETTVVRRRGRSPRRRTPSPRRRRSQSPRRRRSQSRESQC

Structure (SMILES)	metabolised at 0.25 h, 1 µM [1] [%]	EC50 (Hepatitis B virus [2]) [µM]	EC50 (HBV genotype D) [µM]	solubility kinetic at 4 h [3] [µM]	metabolised at 0.25 h, 1 µM [4] [%]	CC50 [5] [µM]	CC50 at 96 h [6] [µM]	Ratio (Hepatitis B virus [7])	Activity [8]
CC(C)NS(=O)(=O)c1cccc(C(=O)Nc2ccc(F)c(C(C)C)c2)c1	96	2.79	1.4	13 (≈ 4.92 µg/mL)	31	29.8	–	–	–
Cc1cc(NC(=O)c2cccc(S(=O)(=O)NC3(C)COC3)c2)c(C)cc1F	78	1.91	3.06	> 100	1	> 25	–	–	–
Cc1c(NC(=O)c2cccc(S(=O)(=O)N[C@H]3CCOC3)c2)ccc(F)c1F	68	1.91	3.63	> 100	37	> 25	–	–	–
CN1CCN(S(=O)(=O)c2cccc(C(=O)Nc3ccc(F)cc3)c2)CC1	84	11.1	26.5	> 100	53	–	> 100	6.3	Active
O=C(Nc1ccc2ccccc2c1)c1cc(S(=O)(=O)NC2CCCCC2)ccc1F	56	> 25	12.7	< 0.2	36	–	13	7.5	inactive
Cc1cc(F)cc(NC(=O)c2cccc(S(=O)(=O)NC3CCCC3)c2)c1	100	1.51	0.11	11 (≈ 4.14 µg/mL)	74	–	> 23	–	Active
CCc1cc(NC(=O)c2cccc(S(=O)(=O)NC(C)C)c2)ccc1F	88	2.59	0.31	15 (≈ 5.47 µg/mL)	31	28.5	–	–	–
COc1cc(NC(=O)c2cccc(S(=O)(=O)N[C@H]3CCOC3)c2)ccc1F	35	2.66	2.33	> 100	20	> 25	–	–	–
N#Cc1cc(NC(=O)c2cccc(S(=O)(=O)N[C@H]3CCOC3)c2)ccc1F	27	0.98	0.81	> 100	13	> 50	–	–	–
O=C(Nc1ccc(F)c(F)c1)c1cccc(S(=O)(=O)NC2CCCC2)c1	86	0.36	0.093	46 (≈ 17.5 µg/mL)	45	–	> 25	–	Active
O=C(Nc1ccncc1)c1cc(S(=O)(=O)NC2CCCCC2)ccc1F	75	16.3	5.3	> 100	68	–	> 25	6	inactive
O=C(Nc1ccc(F)cc1)c1cccc(S(=O)(=O)N2CCCCC2)c1	99	2.7	4.5	9 (≈ 3.26 µg/mL)	65	–	70.4	0.4	–
O=C(Nc1ccc(F)cc1)c1cccc(S(=O)(=O)N2CCOCC2)c1	69	11	8.49	> 100	27	–	> 100	0.6	–
O=C(Nc1ccc(F)c(F)c1)c1cccc(S(=O)(=O)N[C@H]2CCOC2)c1	42	0.51	0.38	> 100	5	> 50	–	–	–
O=C(Nc1nccs1)c1cc(S(=O)(=O)NC2CCCCC2)ccc1F	100	> 25	29.3	> 100	85	–	> 25	9.7	inactive
O=C(Nc1cccnc1)c1cc(S(=O)(=O)NC2CCCCC2)ccc1F	99	24.8	–	> 100	57	–	> 25	9.8	inactive
Cc1cc(NC(=O)c2cccc(S(=O)(=O)NC3CCCC3)c2)ccc1F	97	0.42	0.1	33 (≈ 12.4 µg/mL)	66	–	48.2	0.02	Active
O=C(Nc1cc(F)cc(F)c1)c1cccc(S(=O)(=O)NC2CCCC2)c1	100	0.78	0.28	28 (≈ 10.7 µg/mL)	79	–	> 25	–	Active
O=C(Nc1ccc(F)cc1)c1cccc(NC(=O)C2CCCCC2)c1	87	> 25	62.2	7 (≈ 2.38 µg/mL)	55	–	57.7	7.2	–
O=C(Nc1ccc(F)cc1)c1cc(S(=O)(=O)NC2CCCCC2)ccc1F	79	1.3	0.78	58 (≈ 22.9 µg/mL)	61	–	> 50	0.3	–
CN(C(=O)c1cccc(S(=O)(=O)NC2CCCC2)c1)c1ccc(F)cc1	100	> 25	89.6	> 100	100	–	> 25	–	inactive
O=C(Nc1cccc2ccccc12)c1cc(S(=O)(=O)NC2CCCCC2)ccc1F	100	> 25	15.6	12 (≈ 5.12 µg/mL)	94	–	> 25	–	inactive
CC(=O)N1CCC(NS(=O)(=O)c2cccc(C(=O)Nc3ccc(F)cc3)c2)CC1	23	4.68	6.77	> 100	0	–	> 100	2.9	–
O=S(=O)(NC1CCCCC1)c1ccc(F)c(-c2ncc(-c3ccccc3)[nH]2)c1	99	23.3	1.7	3 (≈ 1.2 µg/mL)	75	–	19.2	10.2	–
O=C(Nc1ccc(F)cc1)c1cccc(S(=O)(=O)NC2COC2)c1	21	3.05	2.1	> 100	14	–	> 100	0.8	–
